For test [1], the species on record is Cavia porcellus. Briefly: Percent inhibition of the leukotriene E4 (LTE4)-induced contraction of guinea pig tracheal spirals at 10 uM concentration; NS means data was not statistically significant. The format is functional. The following applies: Trachea. Summed up: (§1)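 Guinea pig tracheal spirals were split into paired sections in 10 mL baths of modified Krebs at 37 °C, gassed with 95% O₂/5% CO₂, under 2 g resting tension. After 60 min equilibration (washes every 15 min), reproducible contractions to 8 nM LTD₄ or 8 nM LTE₄ were obtained. Compound was added for 10 min, then agonist challenge repeated; percent inhibition is relative to the vehicle-treated paired section.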

Test [2] is filed under the species Cavia porcellus. Briefly: Percent inhibition of the leukotriene E4 (LTE4)-induced contraction of guinea pig tracheal spirals at 50 uM concentration. The test is classed as functional. The following applies: Trachea. Put shortly: as §1
The species entered for test [3] is Cavia porcellus. Briefly: Percent inhibition of the leukotriene E4 (LTE4)-induced contraction of guinea pig tracheal spirals at 10 uM concentration; NS means data was not statistically significant. The following applies: Trachea.
For test [4], the species on record is Cavia porcellus. Briefly: Percent inhibition of the leukotriene E4 (LTE4)-induced contraction of guinea pig tracheal spirals at 50 uM concentration; NS means data was not statistically significant. The format is functional. The following applies: Trachea. Put shortly:
as §1

Test [5] deals with T1, Cysteinyl leukotriene receptor 1 (Cavia porcellus) (UniProt Q2NNR5).
T1 sequence (whole entry): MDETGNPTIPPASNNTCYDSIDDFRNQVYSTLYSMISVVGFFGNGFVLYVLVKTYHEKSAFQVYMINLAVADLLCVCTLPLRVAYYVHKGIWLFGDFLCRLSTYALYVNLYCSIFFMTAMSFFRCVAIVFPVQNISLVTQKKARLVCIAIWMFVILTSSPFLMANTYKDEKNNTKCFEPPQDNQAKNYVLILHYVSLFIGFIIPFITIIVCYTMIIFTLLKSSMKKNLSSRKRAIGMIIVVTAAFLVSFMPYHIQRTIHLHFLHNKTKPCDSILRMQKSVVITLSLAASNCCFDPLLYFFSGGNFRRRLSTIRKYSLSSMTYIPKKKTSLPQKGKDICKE
Briefly: Dissociation constant (KB) […] was evaluated in vitro in isolated guinea pig tracheal strips.

For test [6], the species on record is Cavia porcellus. Description: Percent inhibition of the leukotriene E4 (LTE4)-induced contraction of guinea pig tracheal spirals at 5 uM concentration. The test is classed as functional. The conditions noted are these: Trachea. Put shortly:
as §1

For test [7], the system named is Cavia porcellus. Description: Compound (50 mg/kg, intraperitoneally) was tested in spontaneously breathing, conscious guinea pigs challenged with aerosolized LTD4 (60-min pretreatment). The test is classed as functional.
Test [8] has as its system Cavia porcellus. Description: Compound (50 mg/kg, intraperitoneally) was tested in spontaneously breathing, conscious guinea pigs challenged with aerosolized LTD4 (30-min pretreatment). The test is classed as functional.
For test [9], the species on record is Cavia porcellus. Briefly: Inhibition of the leukotriene D4 (LTD4)-induced contraction of guinea pig tracheal spirals at 10 uM concentration. The format is functional. The conditions noted are these: Trachea. Summed up:
as §1

The species named for test [10] is Cavia porcellus. Description: Percent inhibition of the leukotriene D4 (LTD4)-induced contraction of guinea pig tracheal spirals at 100 uM concentration. The test is classed as functional. The following applies: Trachea. Put shortly:
as §1

For test [11], the species on record is Cavia porcellus. Briefly: Percent inhibition of the leukotriene D4 (LTD4)-induced contraction of guinea pig tracheal spirals at 10 uM concentration; NS means data was not statistically significant. The test is classed as functional. The following applies: Trachea. Summed up:
as §1

Test [12] concerns the target T1, Cysteinyl leukotriene receptor 1 (Cavia porcellus). Briefly: Dissociation constant (KB) versus Cysteinyl leukotriene D4 receptor was evaluated in vitro in isolated guinea pig tracheal strips.
For test [13], the species on record is Cavia porcellus. Description: Percent inhibition of the leukotriene E4 (LTE4)-induced contraction of guinea pig tracheal spirals at 1 uM concentration. The conditions noted are these: Trachea.
Test [14] is filed under the species Cavia porcellus. Description: Percent inhibition of the leukotriene D4 (LTD4)-induced contraction of guinea pig tracheal spirals at 50 uM concentration. The test is classed as functional. The conditions noted are these: Trachea. Summed up:
as §1

The species named for test [15] is Cavia porcellus. Briefly: Percent inhibition of the leukotriene D4 (LTD4)-induced contraction of guinea pig tracheal spirals at 4 uM concentration. The format is functional. The following applies: Trachea. Summed up: as §1
Test [16] is filed under the species Cavia porcellus. Description: Percent inhibition of the leukotriene E4 (LTE4)-induced contraction of guinea pig tracheal spirals at 10 uM concentration. The test is classed as functional. The conditions noted are these: Trachea. Summed up:
as §1

Molecules are shown by their SMILES.

For the compound `CCCc1c(OCc2ccc(C(=O)O)cc2OC)ccc(C(=O)N(C)C)c1O`, the inhibition (commonly the change of the read-out against control, counted positive when it falls) in the test filed under Cavia porcellus [1] is “Not statistically significant”. In addition, at 50 µM the inhibition in the test listed under Cavia porcellus [2] was 84%.
For the compound `CCCC(=O)N(Cc1ccc(C(=O)O)cc1OC)c1ccc(C(C)=O)c(O)c1`, the inhibition result in the test filed under Cavia porcellus [3] was “Not statistically significant”.
Turning to `CCCc1c(OCc2ccc(C(=O)O)cc2OC)ccc(C(=O)O)c1O`, the inhibition result in the test listed under Cavia porcellus [4] is “Not statistically significant”.
The compound `CCCc1c(OCc2ccc(C(=O)O)cc2OC)ccc(C(=O)OC)c1O` returned a Kb in [5] of 3180 nM. Besides, the inhibition at 5 µM in the test listed under Cavia porcellus [6] was found to be 52%. In the test with Cavia porcellus [7], the Protection stood at 29%.
For `COc1cc(C(=O)O)ccc1COc1ccc(C(C)=O)c(O)c1CCCC(=O)O`, the inhibition result in the test filed under Cavia porcellus [4] is “Not statistically significant”.
In the case of `COc1cc(C(=O)O)ccc1COc1ccc(C(C)=O)c(O)c1C=C(C)C`, at 5 µM the inhibition in the test listed under Cavia porcellus [6] was 69%.
With `CCCc1c(OCc2ccc(C(=O)O)cc2F)ccc(C(C)=O)c1O`, the Kb in test [5] was 520 nM. Also, the results for the Protection in the test with Cavia porcellus [8] and in the test with Cavia porcellus [7] were 18% and 0%, respectively. In the test listed under Cavia porcellus [9], this compound returned an inhibition at 10 µM of 99%.
In turn, `CCCc1c(OCc2cccc(C(=O)O)c2)ccc(C(C)=O)c1O` displayed an inhibition at 100 µM in the test filed under Cavia porcellus [10] of 100%. This compound yielded an inhibition at 10 µM in the test filed under Cavia porcellus [9] of 50%.
With `CCCc1c(OCCC[S+]([O-])CC(=O)O)ccc(C(C)=O)c1O` (stereo not given), the inhibition result in the test listed under Cavia porcellus [11] is “Not statistically significant”.
On to `CCCc1c(OCCCCc2nnn[nH]2)ccc(C(C)=O)c1O` [TOMELUKAST], for which the Protection in the test with Cavia porcellus [7] is 49%. In test [12], this compound yielded a Kb of 180 nM.
In turn, `CCCc1c(OCc2cc(/C=C\C(=O)O)ccc2OC)ccc(C(C)=O)c1O` yielded an inhibition at 1 µM in the test filed under Cavia porcellus [13] of 14%. Besides, at 10 µM the inhibition in the test listed under Cavia porcellus [9] was 28%.
In turn, `CCCc1c(OCc2ccc(NC(=O)c3ccccc3C(=O)O)cc2)ccc(C(C)=O)c1O` gave an inhibition at 1 µM in the test filed under Cavia porcellus [13] of 49%.
For the compound `CCCc1c(OCc2ccccc2-c2nn[nH]n2)ccc(C(C)=O)c1O`, the inhibition result in the test filed under Cavia porcellus [3] was “Not statistically significant”.
Still for that read-out and setting: then `CCCc1c(NC(=O)c2ccc(C(=O)O)cc2OC)ccc(C(C)=O)c1O`, with “Not statistically significant”.
Regarding `CCCc1c(OCCCSCC(=O)O)ccc(C(C)=O)c1O`, testing at 100 µM in the test listed under Cavia porcellus [10] gave an inhibition of 100%. The compound further came in with an inhibition at 10 µM in the test filed under Cavia porcellus [9] of 62%.
`CCCc1ccccc1OCc1ccc(C(=O)O)cc1OC` had an inhibition at 50 µM in the test filed under Cavia porcellus [14] of 81%. Further, the inhibition at 10 µM in the test listed under Cavia porcellus [9] was 25%.
`CCCc1c(OCc2ccc(C(=O)O)cc2OC)ccc2c(C)cc(=O)oc12` had an inhibition at 4 µM in the test filed under Cavia porcellus [15] of 44%. The Protection with Cavia porcellus [8] came out at 27%. In the test filed under Cavia porcellus [9], this compound had an inhibition at 10 µM of 78%.
The compound `CCCc1c(OCC(O)CNC(CS)C(=O)NCC(=O)O)ccc(C(C)=O)c1O` (stereo not given) returned an inhibition at 100 µM in the test listed under Cavia porcellus [10] of 33%.
`CCCN(Cc1ccc(C(=O)O)cc1OC)c1ccc(C(C)=O)c(O)c1` had an inhibition at 50 µM in the test listed under Cavia porcellus [2] of 35%. In the test listed under Cavia porcellus [16], the inhibition at 10 µM stood at 24%.
In the test listed under Cavia porcellus [9], `CCCc1c(OCc2ccc(C(=O)O)cc2OC)ccc(C(N)=O)c1O` showed an inhibition at 10 µM of 72%. In addition, in the test filed under Cavia porcellus [2], the inhibition at 50 µM turned out to be 86%.
`CCCc1c(OCc2ccc(C(=O)O)cc2OC)ccc(C(=O)c2ccccc2)c1O`: the inhibition result in the test listed under Cavia porcellus [3] was “Not statistically significant”. The compound further returned an inhibition at 50 µM in the test listed under Cavia porcellus [14] of 20%.
For the compound `CCCc1c(OCc2ccccc2C(=O)O)ccc(C(C)=O)c1O`, the inhibition result in the test filed under Cavia porcellus [11] was “Not statistically significant”. In the test listed under Cavia porcellus [10], this compound gave an inhibition at 100 µM of 91%.
Compound `CCCc1c(OCc2cccc(/C=C/C(=O)O)c2)ccc(C(C)=O)c1O` gave a Kb in test [5] of 630 nM. In the test listed under Cavia porcellus [15], at 4 µM the inhibition was 66%. Moreover, the Protection with Cavia porcellus [8] is listed as 19%. Besides, the inhibition at 1 µM in the test filed under Cavia porcellus [13] turned out to be 41%.
On to `CCCc1c(OCc2ccc(C(=O)O)cc2OC)ccc(C(C)=O)c1O`, for which the Protection with Cavia porcellus [7] was determined as 19%. In [12], the Kb amounted to 360 nM. This compound returned an inhibition at 10 µM in the test filed under Cavia porcellus [9] of 99%.
In [5], `CCCc1c(OCc2ccc(/C=C/C(=O)O)cc2)ccc(C(C)=O)c1O` had a Kb of 570 nM. Further, in the test with Cavia porcellus [7], the Protection is on record as 34%. Moreover, in the test listed under Cavia porcellus [13], the inhibition at 1 µM came to 48%.
Regarding `CCCc1c(N(Cc2ccc(C(=O)O)cc2OC)C(C)=O)ccc(C(C)=O)c1O`, the inhibition result in the test filed under Cavia porcellus [3] is “Not statistically significant”.
